# Bioassay records from PubChem.
# Vif imaging – blocks HIV Vif function; actives 0.35% (n = 340,000); HEK293T cells, Vif self-association by quenched fluorescence, imaging, 24 h; inhibition, % at 7.49 µM; in the data active means inhibition above about 50%, passing the limit was not always enough
# SR-BI DiI-HDL act – SR-BI HDL lipid transfer activation; CHO ldlA[mSR-BI] cells, DiI-HDL uptake fluorescence, 3 h; 100 = double the neutral-control signal; activation, % at 12.5 µM; actives 0.096% (n = 320,000); AID 504775;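 active means mean replicate activation of at least 60% and every replicate at or above 60%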;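 further: 0% = median plate neutral-control signal and 100% = twice that signal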
#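 Assay system: LDL receptor-deficient CHO ldlA cells overexpressing murine SR-BI / Medium: BSA-supplemented, HEPES-buffered Ham's F12, pH 7.4 / Probe or stimulus: DiI-labelled HDL at 10 µg/mL final / Timing: compound with DiI-HDL co-incubation, 3 h at 37 °C / Technique: bottom-read cell fluorescence after medium removal, ex 550/em 595 nm / Measure: HDL uptake via cellular fluorescence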
# SR-BI DiI inh – mouse SR-BI HDL lipid transfer inhibition; Q61009; ldlA[mSR-BI] CHO cells, DiI-HDL uptake fluorescence, 3 h; inhibition, % at 12.5 µM; actives 0.96% (n = 320,000);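 active means mean replicate inhibition of at least 70% and a set share of replicates each scoring 70 or more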;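 further: 0% = median of neutral control wells and 100% = median of positive control wells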
# Target sequence (Q61009 whole entry, looked up): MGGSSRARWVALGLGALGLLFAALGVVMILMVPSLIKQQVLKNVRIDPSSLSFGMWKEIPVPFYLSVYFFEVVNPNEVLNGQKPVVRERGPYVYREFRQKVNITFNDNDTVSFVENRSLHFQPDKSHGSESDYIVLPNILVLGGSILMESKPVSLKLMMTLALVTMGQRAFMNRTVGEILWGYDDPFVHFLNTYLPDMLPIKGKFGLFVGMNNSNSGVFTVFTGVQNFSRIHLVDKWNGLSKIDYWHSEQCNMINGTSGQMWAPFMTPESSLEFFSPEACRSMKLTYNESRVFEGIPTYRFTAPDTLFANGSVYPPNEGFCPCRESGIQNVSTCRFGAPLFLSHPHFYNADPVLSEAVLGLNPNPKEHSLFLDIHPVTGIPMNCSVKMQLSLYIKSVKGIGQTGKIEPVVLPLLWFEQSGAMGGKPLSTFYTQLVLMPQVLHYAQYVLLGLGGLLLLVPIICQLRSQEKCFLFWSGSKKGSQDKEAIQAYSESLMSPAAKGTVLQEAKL
# C2C12 statin – suppression of simvastatin myotoxicity. AID 602340. rescue of ATP level, % at 7.49 µM. actives 0.78% (n = 330,000). C2C12 myotubes + simvastatin, ATP luminescence, 48 h; scaled: DMSO 0, geranylgeraniol control 100;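 active means mean ATP rescue above about 67%, or every replicate alone reaching that limit, limit read from the data, passing the limit was not always enough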;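 further: myotubes were challenged with 10 µM simvastatin during compound exposure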
# Numbers without * were called inactive; . = not tested or not shown. Hits are enriched below; roughly 1.7% of the tested compounds scored in any of these assays.
SMILES,Vif imaging,SR-BI DiI-HDL act,SR-BI DiI inh,C2C12 statin
COc1ccc(NC(=O)c2cc(-c3ccco3)nc3ccccc23)cc1S(=O)(=O)N1CCOCC1,2,-89,89*,-20
OC(CNCc1ccccc1Cl)COc1ccc(F)cc1 (configuration not stated),65*,.,.,-15
COc1ccc2nc(C)cc(N/N=C/c3ccccc3)c2c1,-13,-18,18,11
O=C(Nc1ccc(N2CCOCC2)c(Cl)c1)c1cccnc1,1,-13,13,92*
O=C(N/N=C/c1ccc2nccnc2c1)c1ccncc1,19,355*,-355,.
CN(C)CCCNC(=O)C[C@@H]1CC[C@@H]2[C@H](COC[C@@H](O)CN2S(=O)(=O)c2ccc(Cl)cc2)O1,.,.,.,-9
Cc1cc(C)c(OCC(=O)Nc2ccc3c(c2)OCO3)cc1C,67*,-3,3,-6
COc1cccc(S(=O)(=O)Nc2ccc3c(c2)[C@@H]2C[C@@H](CC(=O)NCCc4ccccc4)O[C@@H](CO)[C@@H]2O3)c1,.,.,.,4
O=C(Nc1ccc(-c2nc3ncccc3o2)cc1)c1ccc([N+](=O)[O-])o1,11,-1,1,226*
CN(C)C(=O)c1ccc(-c2cccc(-c3nc(C(=O)NC4CCCC4)cc4c3[C@H](CCO)N([S@@](=O)C(C)(C)C)C4)c2)cc1,.,.,.,8
O=C(Nc1ccc(Cl)c(S(=O)(=O)N2CCOCC2)c1)c1ccc2c(c1)OCO2,-40,-59,59,-1
O=C1NN=C(c2ccc(Cl)cc2)CC1c1cccc(Cl)c1 (configuration not stated),-11,-11,11,137*
COCc1cn(CC[C@H]2CC[C@H](NC(=O)Nc3ccc(C(F)(F)F)cc3)[C@H](CO)O2)nn1,.,.,.,-9
CN(C(=O)c1ccc(NC(=O)Cc2cccc(NC(=O)C3CCN(C(=O)CCc4ccccc4)CC3)c2)cc1)C1CCCC1,-4,-71,71*,16
O=C(c1cccc(Cl)c1)N1CCC2(CC1)NCCc1[nH]cnc12,52*,6,-6,-21
O=C(N/N=C/c1c[nH]c2ccccc12)c1ccn[nH]1,5,28,-28,.
COc1ccccc1/C=C1/SC(=S)N(C(C)C(=O)NC2C=CS(=O)(=O)C2)C1=O (configuration not stated),55*,-15,15,4
C[C@@H]1CN([C@@H](C)CO)C(=O)Cc2cc(NC(=O)C3CCCCC3)ccc2O[C@@H]1CN(C)Cc1ccc(Oc2ccccc2)cc1,.,.,.,-19
COc1ccccc1-c1cnc2c(c1)C(=O)N([C@H](C)CO)C[C@@H](C)[C@@H](CN(C)C(C)=O)O2,.,.,.,1
O=C(N/N=C\c1cc(Br)ccc1O)c1ccc(S(=O)(=O)N2CCCCC2)cc1,.,-137,137*,.
COc1ccc(C2CC3(O)NC(=O)C(C#N)(C3C)C2(C#N)C#N)cc1 (configuration not stated),66*,.,.,6
O=C(Cc1ccc(Cl)cc1)c1ccc(O)cc1,1,12,-12,.
C/C(=N\NC(=O)c1ccc(C)cc1)c1c(C)[nH]n(-c2ccccc2)c1=O,-6,-125,125*,5
COc1ccc(CCn2c(=O)[nH]c3cc(C(=O)N4CCN(c5ccccc5)CC4)ccc3c2=O)cc1OC,-1,-67,67,.
CCC(=O)N1CCN(c2cc(C)ccc2C)CC1,50*,-1,1,-1
SMILES,Vif imaging,SR-BI DiI-HDL act,SR-BI DiI inh,C2C12 statin
COc1ccc(Br)cc1/C=N/NC(=O)c1ccc(OC)c(OC)c1,0,-92,92*,.
O=C(CCN1CCOCC1)Nc1ccc(Cl)cc1,74*,13,-13,-8
COc1ccc2cc(C(c3nnnn3C3CCCC3)N3CCCCCC3)c3nnnn3c2c1 (configuration not stated),-16,-53,53,17
COc1ccc(NC(=O)c2cn(-c3ccccc3)nc2-c2ccncc2)cc1,-2,-49,49,.
C(=N\c1nccs1)/Nc1nccs1,-4,.,.,98*
O=C(Cn1nnc(-c2cccs2)n1)N1CCOCC1,5,68*,-68,.
NC(=S)N/N=C/c1ccccc1O,.,.,.,2
CCCCC(=O)Nc1cccc(NC(=O)CC)c1,7,43,-43,-9
C/C=C/c1ccc2c(c1)O[C@H](CN(C)C(=O)c1ccccc1F)[C@@H](C)CN([C@@H](C)CO)S2(=O)=O,.,.,.,-23
Cc1noc(C)c1S(=O)(=O)Nc1ccc2c(c1)C(=O)N([C@H](C)CO)C[C@H](C)[C@H](CN(C)S(=O)(=O)c1ccc(F)cc1)O2,.,.,.,-6
COc1ccc(CC(NC(C)=O)C(=O)NC2CCN(C(=O)c3ccccc3F)CC2)cc1 (configuration not stated),70*,.,.,-12
O=C(NCc1ccccc1)c1ccc(Cl)c(NC2=NC3CS(=O)(=O)CC3S2)c1 (configuration not stated),60*,0,0,-2
CC1CCN(c2nnc(-c3ccccc3)c3ccccc23)CC1,0,-84,84*,.
COc1ccc(-c2nn(-c3ccccc3)cc2/C=C/C(=O)OCC(=O)Nc2ccc(C#N)cc2)cc1,-2,-87,87*,.
COc1ccc(-c2oc(NC(=O)c3ccc(C)cc3)c(C#N)c2-c2ccc(OC)cc2)cc1,7,-45,45,23
CCOc1cccc(C2C(C(=O)c3ccc(C)o3)=C(O)C(=O)N2Cc2ccncc2)c1 (configuration not stated),-7,17,-17,.
COc1ccc(Br)cc1/C(C)=N/NC1=NCCN1,5,32,-32,.
CCOc1ccccc1NC(=O)c1csc(C)c1C,.,-81,81*,0
O=C(C[C@H]1CC[C@H](NC(=O)CCN2CCCCC2)[C@H](CO)O1)NCc1ccc(Cl)c(Cl)c1,.,.,.,-16
COc1cc(/C=N/NC(=O)c2cncc(Br)c2)cc([N+](=O)[O-])c1O,1,-120,120*,53
Cc1cccc(/C=C/c2onc(C)c2S(=O)(=O)N2CCC(C(=O)NC(C)(C)C)CC2)c1,4,-77,77*,5
O=C(Cn1ncc2c3ccccc3n(Cc3cccc(Cl)c3)c2c1=O)NCC1CCCO1 (configuration not stated),0,-13,13,100*
COCCNc1ccc([N+](=O)[O-])cc1C(=O)NC1CCCc2ccccc21 (configuration not stated),-3,-79,79*,9
COc1cccc(/C=N/NC(=O)c2c(C)nc3ccc(Cl)cn23)c1O,-4,-121,120*,8
CO[C@H]1CN(C)C(=O)c2cc(NC(C)=O)ccc2OC[C@H](C)N(Cc2cncnc2)C[C@@H]1C,.,.,.,-12
SMILES,Vif imaging,SR-BI DiI-HDL act,SR-BI DiI inh,C2C12 statin
COc1ccc(-n2nnnc2SCC(=O)N2CCCc3ccccc32)cc1OC,-13,-41,41,128*
Cc1ccc(-c2nc3ncccc3o2)cc1NC(=O)c1ccc([N+](=O)[O-])o1,11,7,-7,233*
CC(C)NC(=O)Nc1ccc2c(c1)CC(=O)N([C@H](C)CO)C[C@H](C)[C@@H](CN(C)S(=O)(=O)c1cn(C)cn1)O2,.,.,.,4
Cc1cccc2cc(COC(=O)c3ccccc3)c(=O)[nH]c12,8,34,-34,-7
Cn1nnnc1Sc1ncnc2scc(-c3ccc(Br)cc3)c12,11,-2,2,24
COCCn1c(N2CCN(c3ccc(OC)cc3)CC2)nc2c1c(=O)[nH]c(=O)n2C,-2,13,-13,-10
COc1cccc(-c2nc(NCCN3CCOCC3)c3ccccc3n2)c1O,6,-30,30,-35
